This is an account of results in ChEMBL document CHEMBL4715934, “Discovery of Imidazopyridines as Potent Inhibitors of Indoleamine 2,3-Dioxygenase 1 for Cancer Immunotherapy” (ACS Med Chem Lett, 2021).

Some results are limits rather than exact numbers.

The nature of series [1]: Induction of proliferation of human T eff cells by T cell/DC mixed lymphocyte reaction (MLR) assay.
The nature of series [2]: Metabolic stability in rat liver microsomes assessed as parent compound remaining at 0.5 uM after 10 mins. The series is classed as ADME, Microsome. To be noted: read-out: Stabilty. An outline of the steps:
(§1)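 Parent compound at 0.5 μM incubated 10 min with 1 mg/mL human, mouse or rat liver microsomes; fraction of parent remaining reported; average of N = 2 unless noted.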
For orientation: Liver microsomes are vesicles of endoplasmic reticulum, rich in cytochrome P450 enzymes.

The nature of another series: in vivo. Particulars: mouse, tumor, po, 60 mg/kg.
Series [3] can be described thus: In vivo inhibition of IDO1 in mouse xenografted with human SKOV3 cells assessed as reduction in tumor kynurenine AUEC at 60 mg/kg, po qd for 5 days measured upto 24 hrs after dosing relative to vehicle treated control. The series is classed as functional. To be noted: SK-OV-3, po, 120 h, time 5 day. In a few lines:
(§2)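 nu/nu nude mice carrying SKOV3 tumors grown 2 weeks; dosed QD for 5 days starting day 14. On day 18, tumor sampled at 2, 6 and 24 h for drug level and kynurenine. […] Kyn reduction measured at steady state after the 5th dose, taken as area under the Kyn concentration–time curve 0–24 h versus vehicle control.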
Background: A xenograft is tissue or cells of one species grown in another, often human tumour cells in immunodeficient mice.

Series [4] in a line: Permeability at pH 5.5 by PAMPA. The series is classed as ADME. To be noted: read-out: permeability.
A short description of series [5]: Permeability across apical to basolateral side in human Caco2 cells. The series is classed as ADME, cell-based. To be noted: Caco-2, read-out: permeability. (Passage across Caco-2 layers is used to estimate intestinal permeability.)
The next series deals with Cytochrome P450 2C9 (Homo sapiens, UniProt P11712). Description: Inhibition of recombinant human CYP2C9. Format: ADME.
Chain of Cytochrome P450 2C9 (P11712 whole entry): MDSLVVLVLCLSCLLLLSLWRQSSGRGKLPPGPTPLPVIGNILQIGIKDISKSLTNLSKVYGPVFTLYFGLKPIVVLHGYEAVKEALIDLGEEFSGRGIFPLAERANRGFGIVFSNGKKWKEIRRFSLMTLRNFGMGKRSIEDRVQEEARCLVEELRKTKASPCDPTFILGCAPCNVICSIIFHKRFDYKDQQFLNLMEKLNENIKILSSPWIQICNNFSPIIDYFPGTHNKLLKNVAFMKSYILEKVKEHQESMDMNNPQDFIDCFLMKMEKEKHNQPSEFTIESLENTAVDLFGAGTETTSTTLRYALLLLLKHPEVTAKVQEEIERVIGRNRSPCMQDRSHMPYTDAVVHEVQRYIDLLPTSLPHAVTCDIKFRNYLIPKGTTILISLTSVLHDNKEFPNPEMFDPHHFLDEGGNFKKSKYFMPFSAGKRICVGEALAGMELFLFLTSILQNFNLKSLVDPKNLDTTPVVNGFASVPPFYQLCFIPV
The nature of series [6]: Metabolic stability assessed as human UGT-mediated metabolism by measuring half life. Format: ADME.
Series [7] in a line: Metabolic stability assessed as rat CYP-mediated metabolism by measuring half life. The series is classed as ADME.
A short description of series [8]: Permeability across basolateral to apical side in human Caco2 cells. Format: ADME, cell-based. To be noted: Caco-2, read-out: permeability.
The nature of series [9]: Metabolic stability assessed as cynomolgus monkey UGT -mediated metabolism by measuring half life. Format: ADME, Macaca fascicularis.
Series [10] can be described thus: Metabolic stability assessed as cynomolgus monkey CYP-mediated metabolism by measuring half life. Format: ADME, Macaca fascicularis.
Series [11] in a line: Metabolic stability in mouse liver microsomes assessed as parent compound remaining at 0.5 uM after 10 mins. The series is classed as ADME, Microsome. Particulars: read-out: Stabilty. An outline of the steps: as §1
In series [12] the target is Indoleamine 2,3-dioxygenase 1 (Mus musculus, UniProt P28776). Briefly: Inhibition of IDO1 in recombinant IFN-gamma induced mouse M109 cells incubated for 18 hrs by fluorescence microplate reader assay. The series is classed as cell-based. An outline of the steps: (§3)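 HeLa (human) or M109 (murine) cells induced with IFNγ to express IDO1, then cellular IDO1 activity measured; values are the average of N = 2 unless noted.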
Chain of Indoleamine 2,3-dioxygenase 1 (Mus musculus, UniProt P28776) (P28776 whole entry): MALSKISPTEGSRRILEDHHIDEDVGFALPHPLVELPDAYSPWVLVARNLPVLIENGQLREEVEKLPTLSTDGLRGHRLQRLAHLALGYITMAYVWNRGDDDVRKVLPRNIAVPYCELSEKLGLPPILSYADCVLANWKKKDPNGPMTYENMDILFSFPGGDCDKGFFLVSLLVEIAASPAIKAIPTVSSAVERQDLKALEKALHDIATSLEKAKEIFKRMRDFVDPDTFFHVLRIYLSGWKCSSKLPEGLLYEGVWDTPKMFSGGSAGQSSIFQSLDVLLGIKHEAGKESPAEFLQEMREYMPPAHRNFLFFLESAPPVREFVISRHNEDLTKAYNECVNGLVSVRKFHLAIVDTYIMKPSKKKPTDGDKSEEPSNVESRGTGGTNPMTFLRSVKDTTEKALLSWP

In another series the target is T1, Cytochrome P450 2C8 (Homo sapiens, UniProt P10632).
T1 sequence (P10632 whole entry): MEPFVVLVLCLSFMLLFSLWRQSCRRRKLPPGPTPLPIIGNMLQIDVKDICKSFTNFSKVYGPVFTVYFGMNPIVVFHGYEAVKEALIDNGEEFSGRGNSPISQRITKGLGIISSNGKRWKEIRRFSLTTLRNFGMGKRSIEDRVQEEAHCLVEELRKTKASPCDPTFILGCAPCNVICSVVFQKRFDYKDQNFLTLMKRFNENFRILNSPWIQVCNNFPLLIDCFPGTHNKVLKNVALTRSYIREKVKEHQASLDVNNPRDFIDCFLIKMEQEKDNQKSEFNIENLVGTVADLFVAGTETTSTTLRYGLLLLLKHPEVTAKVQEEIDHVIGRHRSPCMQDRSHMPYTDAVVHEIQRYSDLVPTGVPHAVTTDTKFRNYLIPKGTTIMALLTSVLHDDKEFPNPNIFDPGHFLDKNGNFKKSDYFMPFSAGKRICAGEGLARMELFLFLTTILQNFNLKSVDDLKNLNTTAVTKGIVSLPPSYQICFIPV
Briefly: Inhibition of recombinant human CYP2C8. Format: ADME.

Series [13] in a line: Metabolic stability in human liver microsomes assessed as parent compound remaining at 0.5 uM after 10 mins. The series is classed as ADME, Microsome. Particulars: read-out: Stabilty. In a few lines: as §1
The nature of series [14]: Metabolic stability assessed as dog UGT -mediated metabolism by measuring half life. Format: ADME, Canis lupus familiaris.
Another series has as its target T2, Cytochrome P450 1A2 (Homo sapiens, UniProt P05177).
T2 sequence (P05177 whole entry): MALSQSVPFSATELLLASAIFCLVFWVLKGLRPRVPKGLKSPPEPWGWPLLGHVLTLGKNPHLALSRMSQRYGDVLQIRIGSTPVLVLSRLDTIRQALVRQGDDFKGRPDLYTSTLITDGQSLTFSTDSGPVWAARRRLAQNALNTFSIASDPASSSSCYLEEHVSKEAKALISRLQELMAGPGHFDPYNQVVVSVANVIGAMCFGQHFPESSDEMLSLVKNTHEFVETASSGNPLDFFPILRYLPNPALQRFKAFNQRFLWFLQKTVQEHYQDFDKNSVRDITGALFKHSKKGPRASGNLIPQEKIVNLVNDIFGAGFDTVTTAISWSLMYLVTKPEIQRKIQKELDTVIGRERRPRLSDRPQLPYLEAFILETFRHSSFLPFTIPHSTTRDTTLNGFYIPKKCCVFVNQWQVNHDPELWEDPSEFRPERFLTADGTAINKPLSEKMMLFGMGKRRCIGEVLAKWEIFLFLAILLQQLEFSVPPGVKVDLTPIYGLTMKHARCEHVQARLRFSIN
Description: Inhibition of recombinant human CYP1A2. Format: ADME.

Series [15] is described as follows: AUC (0 to 24 hrs) in mouse xenografted with human SKOV3 cells assessed in tumor at 20 mg/kg, po qd for 5 days measured upto 24 hrs after dosing. The series is classed as ADME, organism-based. Details: route oral, dose 20 mg/kg, time 5 day. In a few lines: as §2
Series [16] in a line: Metabolic stability assessed as dog CYP-mediated metabolism by measuring half life. Format: ADME, Canis lupus familiaris.
Series [17] in a line: Permeability at pH 7.4 by PAMPA. Format: ADME. Particulars: read-out: permeability.
Series [18] has as its target T3, Indoleamine 2,3-dioxygenase 1 (Homo sapiens, UniProt P14902). Briefly: Inhibition of IDO1 in recombinant IFN-gamma induced human HeLa cells incubated for 18 hrs by fluorescence microplate reader assay. In a few lines:
as §3

Another series addresses Cytochrome P450 2D6 (Homo sapiens, UniProt P10635). Description: Inhibition of recombinant human CYP2D6. Format: ADME.
Series [19] in a line: Metabolic stability assessed as mouse CYP-mediated metabolism by measuring half life. The series is classed as ADME.
Series [20] in a line: Metabolic stability assessed as human CYP-mediated metabolism by measuring half life. The series is classed as ADME.
The nature of series [21]: Metabolic stability assessed as rat UGT -mediated metabolism by measuring half life. The series is classed as ADME.
Another series has as its target Cytochrome P450 2C19 (Homo sapiens, UniProt P33261). Briefly: Inhibition of recombinant human CYP2C19. The series is classed as ADME.
A further series concerns the target Cytochrome P450 3A4 (Homo sapiens, UniProt P08684). Description: Inhibition of recombinant human CYP3A4. Format: ADME.
A short description of series [22]: Metabolic stability assessed as mouse UGT -mediated metabolism by measuring half life. The series is classed as ADME.
The target in series [23] is T3, Indoleamine 2,3-dioxygenase 1. Briefly: Inhibition of IDO1 in IFN-gamma/LPS induced human whole blood assessed as tryptophan/kynurenine level measured after 18 hrs by RapidFire mass spectrometry. Format: tissue-based.
Series [24] has as its target T4, Nuclear receptor subfamily 1 group I member 2 (Homo sapiens, UniProt O75469).
T4 sequence (O75469 whole entry): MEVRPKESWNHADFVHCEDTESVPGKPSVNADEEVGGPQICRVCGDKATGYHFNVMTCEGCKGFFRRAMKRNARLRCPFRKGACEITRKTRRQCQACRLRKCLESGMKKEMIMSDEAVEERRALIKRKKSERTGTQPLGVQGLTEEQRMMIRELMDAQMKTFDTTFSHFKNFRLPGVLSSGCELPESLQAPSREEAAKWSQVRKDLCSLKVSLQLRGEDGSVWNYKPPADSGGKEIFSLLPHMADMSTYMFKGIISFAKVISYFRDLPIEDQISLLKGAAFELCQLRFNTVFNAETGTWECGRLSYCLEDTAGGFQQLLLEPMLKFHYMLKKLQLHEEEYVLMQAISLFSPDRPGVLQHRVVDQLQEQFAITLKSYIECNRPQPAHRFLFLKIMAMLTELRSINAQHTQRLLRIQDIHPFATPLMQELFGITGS
Briefly: Transactivation of PXR (unknown origin) assessed as CYP450 induction.

The next series deals with T5, PXR (NR1I2) (Homo sapiens, UniProt O75469).
T5 sequence (O75469 whole entry): T4 sequence (O75469 whole entry)
Description: Transactivation of PXR (unknown origin) assessed as CYP450 induction relative to rifampicin.

T3 sequence (P14902 whole entry): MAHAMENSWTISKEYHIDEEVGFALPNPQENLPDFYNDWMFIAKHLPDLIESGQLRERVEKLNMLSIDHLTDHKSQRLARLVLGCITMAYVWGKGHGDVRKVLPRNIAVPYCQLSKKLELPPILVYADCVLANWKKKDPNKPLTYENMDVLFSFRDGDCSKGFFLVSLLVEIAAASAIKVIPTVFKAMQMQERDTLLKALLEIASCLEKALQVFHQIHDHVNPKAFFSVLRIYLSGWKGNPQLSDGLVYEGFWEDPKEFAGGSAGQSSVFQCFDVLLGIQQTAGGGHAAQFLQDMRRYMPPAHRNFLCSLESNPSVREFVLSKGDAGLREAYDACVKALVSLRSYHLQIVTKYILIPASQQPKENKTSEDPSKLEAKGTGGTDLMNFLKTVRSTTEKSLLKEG
Chain of Cytochrome P450 3A4 (P08684 whole entry): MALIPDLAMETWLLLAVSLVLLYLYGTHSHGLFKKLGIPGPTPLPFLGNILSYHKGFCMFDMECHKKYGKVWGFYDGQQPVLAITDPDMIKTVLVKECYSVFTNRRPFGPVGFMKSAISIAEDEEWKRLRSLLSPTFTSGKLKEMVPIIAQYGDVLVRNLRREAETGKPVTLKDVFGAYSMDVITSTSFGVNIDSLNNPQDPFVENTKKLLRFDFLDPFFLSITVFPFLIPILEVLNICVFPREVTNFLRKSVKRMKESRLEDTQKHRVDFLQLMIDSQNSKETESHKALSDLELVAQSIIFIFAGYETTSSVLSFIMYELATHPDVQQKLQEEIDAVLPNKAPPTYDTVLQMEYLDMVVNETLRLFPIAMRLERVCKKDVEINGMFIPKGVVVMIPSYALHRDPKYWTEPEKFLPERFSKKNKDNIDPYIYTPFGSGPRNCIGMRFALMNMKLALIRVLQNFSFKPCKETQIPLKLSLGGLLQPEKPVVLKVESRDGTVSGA
Chain of Cytochrome P450 2C19 (P33261 whole entry): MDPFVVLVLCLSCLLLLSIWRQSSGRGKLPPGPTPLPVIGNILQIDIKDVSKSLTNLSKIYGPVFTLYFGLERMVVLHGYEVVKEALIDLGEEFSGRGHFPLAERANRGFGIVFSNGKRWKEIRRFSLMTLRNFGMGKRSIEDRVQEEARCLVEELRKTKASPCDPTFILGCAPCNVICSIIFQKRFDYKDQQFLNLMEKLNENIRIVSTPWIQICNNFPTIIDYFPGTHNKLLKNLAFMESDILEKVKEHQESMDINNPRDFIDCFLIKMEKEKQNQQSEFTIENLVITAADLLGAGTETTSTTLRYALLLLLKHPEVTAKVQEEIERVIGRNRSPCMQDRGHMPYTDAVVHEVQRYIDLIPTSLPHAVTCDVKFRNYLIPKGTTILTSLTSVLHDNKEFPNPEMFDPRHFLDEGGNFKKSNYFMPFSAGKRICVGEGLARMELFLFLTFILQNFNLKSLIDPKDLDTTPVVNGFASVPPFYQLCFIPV
Chain of Cytochrome P450 2D6 (P10635 whole entry): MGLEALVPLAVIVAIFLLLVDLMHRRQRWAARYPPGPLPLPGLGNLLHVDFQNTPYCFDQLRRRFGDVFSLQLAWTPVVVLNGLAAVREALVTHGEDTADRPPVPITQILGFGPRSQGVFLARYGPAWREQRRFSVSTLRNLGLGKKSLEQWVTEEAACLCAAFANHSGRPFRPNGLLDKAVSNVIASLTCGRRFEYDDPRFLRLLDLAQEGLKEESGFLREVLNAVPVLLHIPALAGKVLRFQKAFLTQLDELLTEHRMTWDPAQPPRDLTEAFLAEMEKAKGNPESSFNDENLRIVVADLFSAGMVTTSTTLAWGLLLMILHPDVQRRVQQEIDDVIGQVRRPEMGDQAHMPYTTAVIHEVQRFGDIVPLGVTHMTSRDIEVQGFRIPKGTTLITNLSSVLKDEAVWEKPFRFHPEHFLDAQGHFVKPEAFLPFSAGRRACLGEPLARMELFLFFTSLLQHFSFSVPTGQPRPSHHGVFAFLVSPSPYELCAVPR

In turn, `C[C@@H](C(=O)Nc1ccc(Cl)cc1)[C@H]1CC[C@@H](c2ccnc3ccc(F)cc32)CC1` returned an EC50 in [1] of 2 nM. The remaining at 10 min, 0.5 µM in series [2] is 86%. The AUC at 120 h in the series “in vivo” came out at 34.9 µM·h. The inhibition in vivo at 60 mg/kg in series [3] came out at 61%.
With `CCC(c1nc2ncc(Cl)cc2[nH]1)[C@H]1CC[C@@H](c2ccnc3ccc(C(F)(F)F)cc32)CC1` (some centres undefined), the results for the Papp in [4] and in series [17] were 238 ×10⁻⁶ cm/s and 263 ×10⁻⁶ cm/s, respectively. Further, in series [5], the Papp A→B stood at 11.3 ×10⁻⁶ cm/s. The half-inhibitory concentration (IC50) turned out to be 242 nM at Cytochrome P450 2C9; 3 nM in series [12]; 1470 nM on Cytochrome P450 2C8; 2550 nM at Cytochrome P450 1A2; 2 nM in series [18]; 4280 nM at Cytochrome P450 2D6. Besides, the IC50 on Cytochrome P450 2C19 was determined as 1130 nM; on Cytochrome P450 3A4, 1930 nM; in [23], 21 nM. Also, the half-life is 1.58 h in series [6]; 1 h in [7]; over 2 h in series [9]; 0.35 h in series [10]; 1.75 h in [14]; 0.683 h in series [16]. In addition, the half-life is 0.283 h in series [19], 0.9 h in series [20], 1.78 h in [21] and over 2 h in [22]. Further, in [8], the Papp B→A is 6.6 ×10⁻⁶ cm/s. Moreover, the remaining at 10 min, 0.5 µM in series [11] came out at 57%; in series [13], 81%; in series [2], 81%. In series [15], this molecule gave an AUC at 120 h of 43.6 µM·h.
As to `CCC(Nc1nnc(-c2ccc(OC)cc2)o1)[C@H]1CC[C@H](Oc2ccnc3ccccc23)CC1` (some centres undefined), the concentration giving a half-maximal response (EC50) in [24] is over 50000 nM. In addition, the values for the remaining at 10 min, 0.5 µM in series [11], in [13] and in series [2] were 39%, 83% and 88%, respectively. Besides, the IC50 amounted to 148 nM in [12], 13 nM in [18] and 459 nM in [23]. Moreover, on PXR (NR1I2), the Emax was over 50%.

As usually defined, the EC50 is the concentration that produces a half-maximal response. By AUC is commonly meant the area under the concentration-time curve, a measure of exposure. In general, inhibition in vivo refers to the share of the control response that was lost under treatment. The IC50 is the midpoint of a concentration-inhibition curve. One may read the half-life as the time in which the quantity being followed falls by half. What is called Emax is the size of the effect at its maximum, as opposed to the concentration needed.
